Source: PubChem BioAssay
Platelet DG rel: inhibitors of platelet dense granule secretion, primary screen, cell-based, MLPCN, human platelets. inhibition, %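 (compounds screened at 7.5 µM in platelet-rich plasma)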. human platelet-rich plasma, SFLLRN dense granule ATP release, luminescence. AID 1663, 2009. 300,000 compounds, 0.22% hits;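 active = mean replicate score, as percent of positive control, at or above 50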
SENP8 block-1: SENP8 protease inhibitors, primary screen, biochemical, luminescence; inhibition, % at 10 µM; AID 2540, 2010; 330,000 compounds, 1.2% hits; purified SENP8, Z-RLRGG-aminoluciferin cleavage; Sentrin-specific protease 8 (Homo sapiens), Q96LD8; in the data active = inhibition above about 50%
SENP1 FRET inh: human SENP1 catalytic domain inhibitors, primary screen, biochemical, FRET, uHTS; Sentrin-specific protease 1 (Homo sapiens), Q9P0U3; recombinant SENP1 catalytic domain, CyPet-SUMO1-YPet FRET cleavage; inhibition, % at 10 µM; 360,000 compounds, 0.21% hits; AID 624204, 2012;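 active = inhibition at least 30% at 10 µM, raw YFP signal under a set limit, fluorescence ratio 0.5 to 1.5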
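Controls: no-enzyme wells low, DMSO-plus-enzyme wells high control. Test system: human recombinant His6-tagged SENP1 catalytic domain enzyme. Reagent: SFCypet-SUMO1-SFYpet FRET protein substrate, 25 nM final. Doses: one dose per compound, 10 µM, 0.5% DMSO. Detection: FRET, CFP and YFP emission. Timing: 50 min reaction at room temperature.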
SENP7 block: SENP7 protease inhibitors, primary screen, biochemical, luminescence, uHTS; Sentrin-specific protease 7 (Homo sapiens), Q9BQF6; recombinant SENP7, Z-RLRGG-aminoluciferin luminescence, 40 min; inhibition, % at 5 µM; 330,000 compounds, 1.5% hits; AID 434973, 2010;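 active = inhibition above about 50% at the single test dose, limit read from the data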
SENP8 block-2: human SENP8 protease inhibitors, primary screen, biochemical, fluorescence, Nedd8 protein substrate, uHTS | inhibition, % at 20 µM | Sentrin-specific protease 8 (Homo sapiens), Q96LD8 | 360,000 compounds, 0.64% hits | recombinant SENP8; in the data active = inhibition mostly above about 40%, no sharp cut-off; inactive = mostly below about 27%
SENP6 block: SENP6 protease inhibitors, primary screen, biochemical, luminescence, uHTS; Sentrin-specific protease 6 (Homo sapiens), Q9GZR1; Recombinant SENP6 catalytic domain, aminoluciferin luminescence; inhibition, % at 10 µM; 330,000 compounds, 1.8% hits; AID 2599, 2010;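 active = inhibition above about 50% at the single tested dose, limit read from the data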
Target sequence (Q9GZR1 628-1112 limits assumed): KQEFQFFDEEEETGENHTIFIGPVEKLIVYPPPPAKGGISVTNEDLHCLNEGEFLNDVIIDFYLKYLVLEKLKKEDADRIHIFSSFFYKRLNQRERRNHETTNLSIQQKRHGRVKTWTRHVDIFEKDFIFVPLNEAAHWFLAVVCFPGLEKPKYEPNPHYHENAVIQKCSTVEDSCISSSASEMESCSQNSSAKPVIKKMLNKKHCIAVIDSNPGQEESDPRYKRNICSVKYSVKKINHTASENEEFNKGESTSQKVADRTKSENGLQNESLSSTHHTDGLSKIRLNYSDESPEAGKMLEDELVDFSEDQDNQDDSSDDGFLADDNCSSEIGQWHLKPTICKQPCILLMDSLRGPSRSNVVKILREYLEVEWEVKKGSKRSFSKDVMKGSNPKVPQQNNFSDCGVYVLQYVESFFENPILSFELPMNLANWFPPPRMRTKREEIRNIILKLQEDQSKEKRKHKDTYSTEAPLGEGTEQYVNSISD
SENP8 confirm: SENP8 protease inhibitors, retest, confirmation, biochemical, luminescence, single concentration; shares compounds with SENP7 block; Recombinant SENP8, Z-RLRGG-aminoluciferin luminescence, 60 min; inhibition, % at 12.5 µM; 6,200 compounds, 40% hits; AID 488912, 2010;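 active = mean inhibition across replicates above about 50%, limit read from the data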
SENP6 conf: SENP6 protease inhibitors, confirmation, biochemical, luminescence, single concentration; recombinant SENP6, Z-RLRGG-aminoluciferin luminescence; 6,200 compounds, 58% hits; inhibition, % at 12.5 µM; shares compounds with SENP7 block
SENP7 confirm: SENP7 protease inhibitors, retest, confirmation, biochemical, luminescence, single concentration; shares compounds with SENP7 block; recombinant SENP7, Z-RLRGG-aminoluciferin luminescence, 40 min; inhibition, % at 12.5 µM; 6,200 compounds, 69% hits
Casp3 SENP sel: caspase-3 protease inhibitors, confirmation, selectivity assay for SENP inhibitor project, biochemical, single concentration; purified caspase-3, Z-DEVD-aminoluciferin luminescence, 60 min; 6,200 compounds, 60% hits; shares compounds with SENP7 block; inhibition, % at 12.5 µM;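 active = mean inhibition above about 50%, limit read from the data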
Target sequence (P42574 28-227 limits assumed): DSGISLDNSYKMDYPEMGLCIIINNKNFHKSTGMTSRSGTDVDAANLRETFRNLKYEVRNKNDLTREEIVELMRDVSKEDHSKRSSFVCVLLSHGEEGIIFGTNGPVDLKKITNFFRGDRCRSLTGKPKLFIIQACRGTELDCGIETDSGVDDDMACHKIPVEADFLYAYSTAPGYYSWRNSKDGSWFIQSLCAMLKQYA
Luc interf: counter-screen for SENP inhibitors: luminescence interference. Pre-incubated SENP8/Z-RLRGG-aminoluciferin, luciferase luminescence interference. inhibition, % at 12.5 µM. shares compounds with SENP7 block. AID 488919. 6,200 compounds, 39% hits;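 active = mean inhibition above about 50% when retested at one dose, limit read from the data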
Hits are given with their value; . = inactive; / = no result given. Most compounds without a hit are left out; they make up all but 2.6% or so of the library.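 The calls were made as follows, unless noted: active = mean inhibition above about 50% in the one-dose retest (limit read from the data); inactive = the rest.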

SMILES	Platelet DG rel	SENP8 block-1	SENP1 FRET inh	SENP7 block	SENP8 block-2	SENP6 block	SENP8 confirm	SENP6 conf	SENP7 confirm	Casp3 SENP sel	Luc interf
Cc1cc(C(=O)COC(=O)c2ccc(O)cc2O)c(C)n1C(C)C	/	.	.	.	.	.	/	/	/	/	/
Cc1ccc2c(Cl)c(C(=O)Nc3cc(C)on3)sc2c1	.	.	.	.	.	.	/	/	/	/	/
O=C(O)c1ccc(NS(=O)(=O)c2ccc3c(c2)C(=O)c2ccccc2C3=O)cc1	.	.	.	.	.	.	/	/	/	/	/
Cc1ccccc1Nc1nc(-c2sc(NC(=O)c3ccc([N+](=O)[O-])cc3)nc2C)cs1	.	.	/	.	/	.	/	/	/	/	/
NCCNc1cc(N2CCCC2)ccc1[N+](=O)[O-]	.	.	.	77	.	.	.	.	.	.	.
CCOc1ccc(C(=O)NCCc2ccccc2)cc1	.	51.8	.	55.7	.	64.2	59.3	59.6	82.0	80.3	.
COc1cccc(CNC(=O)CCCn2nc(C)c3c(C)n(-c4ccc(C)cc4)nc3c2=O)c1OC	.	.	.	.	.	.	/	/	/	/	/
O=[N+]([O-])c1ccc(/C=C/c2ccc3cccc(O)c3n2)cc1	.	.	.	53	.	.	.	.	.	.	.
Cc1cccc(NC(=O)Nc2ccc(S(=O)(=O)Nc3onc(C)c3C)cc2)c1	/	83	.	.	.	77	88	85	94	87	52
COC(=O)c1ccc(-c2ccc(F)cc2)nc1C	.	.	.	53	.	62	.	.	77	.	.
CC(=O)N1CCN(C(c2ccccc2)c2nnnn2C(C)(C)C)CC1 (centres undefined)	/	/	.	/	.	/	/	/	/	/	/
O=C(Nc1nccs1)c1sc2ccccc2c1Cl	.	75	.	71	.	88	.	58	91	70	.
Cc1cc2ncc(-c3ccc(Cl)cc3)cn2n1	.	.	.	.	.	.	/	/	/	/	/
Cc1cc(/C=C2/C(=O)NN(c3ccccc3)C2=O)c(C)n1-c1cccc(O)c1	.	66.4	.	64.7	.	80.2	67.5	73.1	92.6	67.2	.
CCC(C)(C)NC(=O)CN(Cc1ccco1)C(=O)CCC(=O)Nc1nccs1	.	.	.	.	.	.	/	/	/	/	/
FC(F)(F)c1nc(SCc2ccccc2)n[nH]1	.	.	.	.	.	.	/	/	/	/	/
CC(C)(C)c1ccc(C(=O)c2c[nH]c(C(=O)O)c2)cc1	.	78	.	75	.	85	.	76	95	.	84
Cc1ccsc1/C=N/NC(=O)c1ccc2c(c1)OCCO2	.	65.4	.	83.1	.	79.1	84.0	79.4	95.2	90.4	80.6
Cc1occc1C(=O)Nc1ccccc1C(=O)O	.	.	.	.	.	.	/	/	/	/	/
COc1ccccc1N/C=C/c1onc(C)c1[N+](=O)[O-]	64.4	95.7	.	98.6	.	98.8	83.9	95.2	96.2	91.9	.
Clc1ccc(-c2csc(-c3ccno3)n2)cc1	.	.	.	58	.	.	.	.	.	.	.
COc1ccc(N2CC(C(=O)Nc3nnc(SCC(=O)N4CCOCC4)s3)CC2=O)cc1 (centres undefined)	.	.	.	.	.	.	/	/	/	/	/
O=C(c1ccccc1)c1cc2ccccc2oc1=O	.	.	.	.	.	.	/	/	/	/	/
C=CCOc1ccc(/C=C(\C#N)C(=O)Nc2ccccn2)cc1	.	.	.	.	.	.	/	/	/	/	/
c1ccc(-c2nc3ccccc3[nH]2)cc1	.	71	.	76	.	76	73	66	90	84	69
SMILES	Platelet DG rel	SENP8 block-1	SENP1 FRET inh	SENP7 block	SENP8 block-2	SENP6 block	SENP8 confirm	SENP6 conf	SENP7 confirm	Casp3 SENP sel	Luc interf
Cc1nc(NC(=O)c2cccnc2Cl)sc1C	.	.	.	.	.	54	.	.	75	80	60
O=[N+]([O-])c1cc(/C=N\Nc2nc(-c3ccccc3)cs2)ccc1O	.	.	.	.	.	.	/	/	/	/	/
COc1ccc(C(=O)CCc2ccccc2)c(O)c1	.	.	.	.	.	.	/	/	/	/	/
CC(C)OCCCNC(=O)c1cc2c(s1)CS(=O)(=O)C2	.	.	.	98	.	.	.	.	.	.	.
CCC(=O)Nc1ccc(-c2ccc(N3CCC(C)CC3)nn2)cc1	.	.	.	.	.	.	/	/	/	/	/
CCOC(=O)c1c(C)[n+]([O-])c2ccc3c(non3O)c12	.	.	.	.	.	.	/	/	/	/	/
O=[N+]([O-])c1ccc2nc(-c3ccccc3)oc2c1	.	63	.	71	.	77	54	59	78	70	.
O=C(Nc1ccc(Oc2cccnc2)cc1)C1CCN(Cc2cc(Cl)ccc2O)CC1	.	.	.	.	.	.	/	/	/	/	/
C[C@H](CO)N1C[C@H](C)[C@@H](CN(C)Cc2ccc(C(=O)O)cc2)OCc2cnnn2CCCC1=O	/	/	.	/	.	/	/	/	/	/	/
O=C(Nc1nc2c(s1)CCCC2)c1ccc(N2C(=O)CCC2=O)cc1	.	.	.	.	.	.	/	/	/	/	/
COc1cc(Nc2cccc(-c3ccccc3)n2)cc(OC)c1OC	/	/	.	/	.	/	/	/	/	/	/
Cc1cccnc1NC(=O)Nc1ccc(F)cc1	.	.	.	.	.	.	/	/	/	/	/
Cc1csc2nc(CSc3ccc(Cl)cc3)cn12	.	.	.	53.4	.	79.7	77.5	76.7	91.7	67.3	72.1
Cc1ccccc1-c1nc2ccccc2c(=O)o1	/	/	.	/	.	/	/	/	/	/	/
